Results as given in ChEMBL document CHEMBL1933001, “LDV peptidomimetics equipped with biotinylated spacer-arms: synthesis and biological evaluation on CCRF-CEM cell line” (Bioorg Med Chem Lett, 2012).
The source made the active and inactive calls. No cut-off for these calls is given here.

How the values were obtained:
Integrin alpha-4/beta-1 [1] = target: T1, Integrin alpha-4/beta-1 (Homo sapiens, UniProt P05556+P13612); assay: Inhibition of alpha4beta1 integrin expressed in human CCRF-CEM cells assessed as cell adhesion to fibronectin after 1 hr by fluorimetry analysis; format: cell-based
Method in brief: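 Calcein-prelabelled CCRF-CEM cells (α4β1-expressing T lymphoblast-like line) were added to plates coated with fibronectin (10 µg/mL). Incubation was 1 h at 37 °C with or without increasing compound doses (1–500 µM). Adherent cells were quantified by fluorescence, and IC50 was derived from the inhibition of adhesion.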

HUVEC = assay: Inhibition of fibronectin adhesion into HUVEC after 1 hr by fluorimetry analysis; format: functional, cell-based; details: Homo sapiens
Integrin alpha-4/beta-1 [2] = target: T1, Integrin alpha-4/beta-1; assay: Detachment of pre-adhered alpha4beta1 integrin expressed in calcein-labelled human CCRF-CEM cells from fibronectin at 1 to 500 uM after 24 to 48 hrs by MTT assay; format: cell-based
Integrin alpha-4/beta-1 [3] = target: T1, Integrin alpha-4/beta-1; assay: Induction of adhesion of alpha4beta1 integrin expressing calcein-labelled human CCRF-CEM cells to neutravidin-coated plates at 0.1 to 10 uM pre-incubated for 2 hrs measured after 1 hr by fluorimetry; format: cell-based
Method in brief: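 Neutravidin-coated plates were pre-treated with biotin-conjugated compound, then calcein-labelled CCRF-CEM cells were added. Adherent cells were quantified by calcein fluorescence. Untreated plates served as control.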

CCRF-CEM = assay: Cytotoxicity against human CCRF-CEM cells at 200 uM after 24 hrs by propidium iodide-based flow cytometry; format: cell-based
Method in brief: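 CCRF-CEM cells were incubated for 24 h with increasing amounts of compound, up to 200 µM final, then stained with propidium iodide to detect dead cells by fluorescence.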

Integrin alpha-4/beta-1 [4] = target: T1, Integrin alpha-4/beta-1; assay: Binding affinity to alpha4beta1 integrin expressed human CCRF-CEM cells at 100 uM after 24 hrs by alexa-conjugated streptavidin-based microscopy; format: cell-based
Method in brief: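 Fibronectin-coated plates (10 µg/mL). Adherent CCRF-CEM cells were exposed to biotin-conjugated molecules at 100 µM for 24 h and washed extensively. Alexa 568-conjugated streptavidin was then added, and extracellular fluorescence on the cell surface was imaged. Controls were not pre-treated and received only fluorescent streptavidin.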

T1 sequence (P05556 whole entry): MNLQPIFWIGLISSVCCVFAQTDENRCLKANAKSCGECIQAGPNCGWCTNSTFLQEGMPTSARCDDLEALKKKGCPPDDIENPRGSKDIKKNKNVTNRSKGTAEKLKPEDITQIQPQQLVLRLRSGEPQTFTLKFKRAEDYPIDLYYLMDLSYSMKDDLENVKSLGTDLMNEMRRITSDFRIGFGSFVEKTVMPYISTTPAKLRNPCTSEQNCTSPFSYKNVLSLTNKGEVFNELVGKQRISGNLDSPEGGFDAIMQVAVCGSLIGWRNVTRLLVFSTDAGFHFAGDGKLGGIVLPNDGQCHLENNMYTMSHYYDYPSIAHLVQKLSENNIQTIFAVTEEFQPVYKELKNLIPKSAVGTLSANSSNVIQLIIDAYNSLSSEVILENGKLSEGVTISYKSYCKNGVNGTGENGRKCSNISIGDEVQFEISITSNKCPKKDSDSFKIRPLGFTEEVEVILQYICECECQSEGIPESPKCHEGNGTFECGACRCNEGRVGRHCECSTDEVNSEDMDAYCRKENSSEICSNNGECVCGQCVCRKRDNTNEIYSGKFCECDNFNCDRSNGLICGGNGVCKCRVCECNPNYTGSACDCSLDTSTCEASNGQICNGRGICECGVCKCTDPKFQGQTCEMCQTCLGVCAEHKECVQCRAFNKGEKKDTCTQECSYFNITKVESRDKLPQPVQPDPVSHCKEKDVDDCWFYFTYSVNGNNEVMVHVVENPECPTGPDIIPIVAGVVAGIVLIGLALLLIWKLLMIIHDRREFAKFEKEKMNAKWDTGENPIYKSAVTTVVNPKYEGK
T1 sequence (P13612 whole entry): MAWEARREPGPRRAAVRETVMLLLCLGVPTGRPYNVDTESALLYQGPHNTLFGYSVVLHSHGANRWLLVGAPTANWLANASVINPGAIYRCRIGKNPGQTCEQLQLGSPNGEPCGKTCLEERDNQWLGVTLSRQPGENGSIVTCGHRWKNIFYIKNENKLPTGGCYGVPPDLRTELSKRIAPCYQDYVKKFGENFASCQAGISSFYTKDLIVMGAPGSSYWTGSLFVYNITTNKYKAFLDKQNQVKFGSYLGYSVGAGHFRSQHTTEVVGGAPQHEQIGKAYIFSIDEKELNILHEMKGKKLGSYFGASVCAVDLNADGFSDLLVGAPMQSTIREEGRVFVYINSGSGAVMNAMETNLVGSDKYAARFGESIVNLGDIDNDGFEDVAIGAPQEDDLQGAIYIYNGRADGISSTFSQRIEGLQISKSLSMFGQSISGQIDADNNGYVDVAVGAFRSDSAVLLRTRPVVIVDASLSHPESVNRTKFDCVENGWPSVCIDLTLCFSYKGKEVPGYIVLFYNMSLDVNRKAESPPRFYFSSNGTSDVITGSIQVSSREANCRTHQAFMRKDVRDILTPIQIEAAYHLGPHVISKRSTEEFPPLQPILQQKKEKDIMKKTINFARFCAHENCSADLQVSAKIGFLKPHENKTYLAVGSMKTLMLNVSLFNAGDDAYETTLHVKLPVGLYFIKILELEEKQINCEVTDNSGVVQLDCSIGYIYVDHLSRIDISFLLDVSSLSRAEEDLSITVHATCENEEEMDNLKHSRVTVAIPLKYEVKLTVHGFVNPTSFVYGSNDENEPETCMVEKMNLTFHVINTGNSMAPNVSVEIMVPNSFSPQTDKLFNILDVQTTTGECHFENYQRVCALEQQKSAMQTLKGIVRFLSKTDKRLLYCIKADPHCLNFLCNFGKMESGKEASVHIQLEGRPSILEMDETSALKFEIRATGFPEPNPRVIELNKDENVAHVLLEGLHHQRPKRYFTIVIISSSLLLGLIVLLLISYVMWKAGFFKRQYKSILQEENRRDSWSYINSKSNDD

Row | Structure (SMILES) | IC50 (Integrin alpha-4/beta-1 [1]) [µM] | Activity (Integrin alpha-4/beta-1 [2]) | Activity (Integrin alpha-4/beta-1 [3]) | Activity (Integrin alpha-4/beta-1 [4]) | inhibition (HUVEC) | Activity (CCRF-CEM)
1 | Cc1cccc(C)c1NC(=O)Nc1ccc(CC(=O)Nc2ccc(OCC(=O)O)c(CCC(=O)NCCCCCCCCCCCCN)c2)cc1 | 123 | Active |  |  |  | 
2 | Cc1cccc(C)c1NC(=O)Nc1ccc(CC(=O)O)cc1 | > 1000 |  |  |  |  | 
3 | Cc1cccc(C)c1NC(=O)Nc1ccc(CC(=O)NCCCCCCCCCCCCN)cc1 | 151 |  |  |  |  | 
4 | Cc1cccc(C)c1NC(=O)Nc1ccc(CC(=O)Nc2ccc(OCC(=O)O)c(CCC(=O)NCCOCCOCCOCCOCCOCCN)c2)cc1 | 170 | inactive |  |  |  | 
5 | Cc1cccc(C)c1NC(=O)Nc1ccc(CC(=O)NCCCCCCCCCCCCNC(=O)CCCC[C@@H]2SC[C@@H]3NC(=O)N[C@@H]32)cc1 | 97.7 |  | inactive | inactive |  | Non-toxic
6 | Cc1cccc(C)c1NC(=O)Nc1ccc(CC(=O)Nc2ccc(OCC(=O)OC(C)(C)C)c(CCC(=O)O)c2)cc1 | 68.4 |  |  |  |  | 

Now those with a lower IC50 (Integrin alpha-4/beta-1 [1]), led by results:

Row | IC50 (Integrin alpha-4/beta-1 [1]) [µM] | Activity (Integrin alpha-4/beta-1 [2]) | Activity (Integrin alpha-4/beta-1 [3]) | Activity (Integrin alpha-4/beta-1 [4]) | Structure (SMILES) | inhibition (HUVEC) | Activity (CCRF-CEM)
7 | 2.6 |  |  |  | Cc1cccc(C)c1NC(=O)Nc1ccc(CC(=O)N[C@@H](CC(C)C)C(=O)N[C@@H](CC(=O)O)C(=O)N[C@H](C(=O)NCCCCCCCCCCCCN)C(C)C)cc1 | inactive | 
8 | 14.1 |  | Active | Active | Cc1cccc(C)c1NC(=O)Nc1ccc(CC(=O)Nc2ccc(OCC(=O)O)c(CCC(=O)NCCCCCCCCCCCCNC(=O)CCCC[C@@H]3SC[C@@H]4NC(=O)N[C@@H]43)c2)cc1 |  | Non-toxic
9 | 36.3 |  |  |  | Cc1cccc(C)c1NC(=O)Nc1ccc(CC(=O)N[C@@H](CC(C)C)C(=O)N[C@@H](CC(=O)O)C(=O)N[C@H](C(=O)NCCc2ccccc2)C(C)C)cc1 | inactive | 
